Assay results as given in ChEMBL document CHEMBL4513216, “Probing the Open Global Health Chemical Diversity Library for Multistage-Active Starting Points for Next-Generation Antimalarials” (ACS Infect Dis, 2020).

assay: Toxicity liver stage against HepG2, at 10uM; assay type: cell-based; parameters: test concentration 10 uM, cell line HepG2-A16-CD81EGFP; conditions: human, HepG2-A16-CD81EGFP cells; read-out: INHIBITION
Summary of the method: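 Uninfected HepG2-A16-CD81EGFP cells, 3 × 10^3 per well, 1536-well, plated on prespotted compound at 10 μM final, parasite-free screening media added to match infected plates; puromycin 10 μM positive, DMSO 0.5% negative; run in parallel with 48 h PbLuc assay at 37 °C, 5% CO2; viability by CellTiter-Glo luminescence, normalized to controls.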

Point of comparison: C/C=C(\C)CN1C[C@H](NC(=O)c2cnc(O)cn2)C[C@H]1C(=O)NCC, cytotoxicity at 10 µM 7.31%. Against it:
- Cc1cc(N2CCc3c(ncn3C)C2)n2nc(C(F)(F)F)nc2n1 — lower, 4.11%
- CN(CCNC(=O)c1ccnc(-n2ccnc2)c1)C1CC1 — lower, 3.31%
- CSC1(CNC(=O)N(C)Cc2sccc2C)CCOCC1 — lower, -57.4%
- c1cncc(-c2nnn3c2COCC(CNCC2CCOCC2)C3)c1 (configuration not stated) — lower, -75.4%
- NC(=O)c1cc(C2CCCN(C(=O)CCc3ccccn3)C2)n[nH]1 (configuration not stated) — lower, -8.47%
- c1ccc(CCCN2CCN(c3ccc4nncn4n3)CC2)cc1 — lower, 4.2%
- Cc1nccc(CNS(=O)(=O)N2CCCC2c2ccc(C)o2)n1 (configuration not stated) — lower, -5.88%
- Cc1cc(C(=O)NCC2Cn3nnc(C)c3CO2)no1 (configuration not stated) — lower, -4.07%
- CC(=O)N1CCC(N2CCOC[C@H]2c2nc(-c3ccccc3)c[nH]2)CC1 — lower, 1.74%
- O=C(c1ccc(-c2cc[nH]n2)cc1)N1CC[C@H](CO)[C@H](O)C1 — lower, 4.52%
- COc1ccc(CCC2CCCN(C(=O)CCc3cc(O)no3)C2)cc1 (configuration not stated) — lower, -3.66%
- Cc1cc(C)nc(N2CCC(C(=O)Nc3n[nH]c(CC(C)C)n3)CC2)n1 — lower, 5.61%
- CN1CCO[C@H]2CN(S(=O)(=O)c3ccc(C#N)cc3)C[C@H]21 — lower, 7.25%
- Cn1cc(C2CCCN2C(=O)c2cnc(C3CC3)s2)cn1 (configuration not stated) — lower, -2.05%
- CS(=O)(=O)CCC(=O)Nc1cc(Cl)c(Cl)cn1 — lower, 4.52%
- N#CCc1ccc(OCC(=O)NS(=O)(=O)c2ccc(Cl)s2)cc1 — lower, 6.41%
- CCSc1ccccc1C(=O)N(CCOC)Cc1ccoc1 — higher, 13.8%
- O=c1[nH]c2ccccc2cc1CNCCCN1CCOCC1 — lower, -17.5%
- N[C@@H]1c2ccccc2C2(CCN(c3cnc4ccccc4n3)CC2)[C@H]1O — lower, -2.45%
- CCn1nc2ccc(S(=O)(=O)N3CCSCC3)cn2c1=O — lower, 2.4%
- O=C(Cc1ccc2c(c1)CCO2)N1CCCCC1Cn1cccn1 (configuration not stated) — lower, -12.8%
- CCOc1cccc(NC(=O)c2cc[nH]n2)n1 — lower, 3.51%
- CO[C@H]1CN(C(C)C)C[C@@H]1NC(=O)c1cc(-c2ccccc2F)n[nH]1 — lower, -6.01%
- O=C(c1ccccn1)N1CCc2ncc(Cn3cccn3)n2CC1 — lower, 5.44%
- CC(OCC1CC1)C(=O)N1CCCN(Cc2cscn2)CC1 (configuration not stated) — lower, -5.16%
- Cc1noc([C@@H]2C[C@H](NC(=O)C3CCCCC3)CN2C)n1 — lower, -4.89%
- N#CCCN(C(=O)CN1CCCC1c1cccs1)c1ccccc1F (configuration not stated) — lower, -9.1%
- c1cnc2[nH]nc(C3CCN(Cc4ccsc4)CC3)c2c1 — lower, -27.3%
- Cc1nc(NC(=O)COCC(F)(F)F)ccc1Br — higher, 9.44%
- CCN1CC2(CCN(CCOCCO)CC2)CC(c2ccccc2)C1=O (configuration not stated) — higher, 42.4%
- Cc1ccc2occ(CN3CCN(c4ncccn4)CC3)c(=O)c2c1 — lower, -2.46%
- COc1cc(C(=O)NS(=O)(=O)c2cccc(C#N)c2)cc(OC)c1C — lower, -5.02%
- Cc1nc(CN2CC(Cc3ccccc3)CC2=O)no1 (configuration not stated) — lower, 2.42%
- CC(C)N1CCO[C@H]2CN(C(=O)Cc3ccsc3)C[C@H]21 — higher, 11.4%
- O=C1CC2(CCCNC2)C(=O)N1Cc1cccc(Cl)c1 (configuration not stated) — lower, -1.19%
- CC(=O)Nc1c(C)noc1C=Cc1ccc(S(=O)(=O)NC2CC2)cc1 — lower, 0.54%
- CSC(C)(C)CNC(=O)NCc1cccc(-n2cncn2)c1 — lower, -14.4%
- O=C(c1cc(C2CCCCC2)no1)N1C[C@H]2CC(O)C[C@H]2C1 (some centres not stated) — lower, -3.89%
- Cc1noc(C(C)C)c1C(=O)NCCCN1CCC(C)CC1 — lower, -15.9%
- O=C(c1ccc(F)cc1Cl)N1CCC(Nc2cccnn2)CC1 — lower, -8.08%
- CCCN1C[C@H](NC(=O)c2cccs2)[C@@H](c2ccc(OC)cc2)C1 — lower, -9.96%
- O=C(O)CCc1cccc(C2CCCN2Cc2ccc(F)c(F)c2)n1 (configuration not stated) — lower, -5.25%
- CCn1nnc2c1C(COCCN(C)C)CN(Cc1ccc(C)s1)C2 (configuration not stated) — lower, 4.44%
- CC(C)=CCN1CCN(C(=O)CSc2ccccn2)[C@H]2CS(=O)(=O)C[C@H]21 — lower, 4.97%
- CC(=O)Nc1nc(CN2CCOC(Cn3nc(C)cc3C)C2)cs1 (configuration not stated) — lower, 4.23%
- Cc1cc(C(=O)N2CCCC3(CN(C)C(=O)O3)C2)c2ccc(F)cc2n1 (configuration not stated) — lower, 3.05%
- O=C(NCc1cccs1)[C@H]1CC[C@@H]2[C@@H](CCN2c2ncccn2)O1 — lower, -24.2%
- Cc1cnn(CC2CCCN2C(=O)c2cccc(-n3cnnn3)c2)c1 (configuration not stated) — lower, -4.3%
- Cc1cc(C)n(CC(C)CNC(=O)N(C)Cc2cc(C)on2)n1 (configuration not stated) — lower, -10.2%
- CC(C)N1CCCC(N2CCOC3(CCCC3)C2)C1=O (configuration not stated) — lower, -7.33%
- CCc1nsc(NC2CC(=O)N(C3CC3)C2)n1 (configuration not stated) — higher, 9.43%
- Cn1ncc2c1NC(=O)CSC2c1ccccc1Cl (configuration not stated) — lower, 5.81%
- COC(=O)[C@@H]1Cc2ncn(C(C)C)c2CN1S(=O)(=O)Cc1ccccc1 — lower, -2.51%
- CCCn1ncc(CN(CCN(C)C)Cc2ccsc2)c1C — higher, 12.2%
- COc1ccc(F)cc1C(=O)N1CCCC(n2nc(C)nc2C)C1 (configuration not stated) — lower, 3.05%
- CC(C)(O)CSCCNC(=O)c1cc(F)ccc1F — lower, -4.11%
- N#Cc1cccc(C(=O)Nc2ccc([C@@H](O)[C@H]3COCC(=O)N3)cc2)c1 — lower, -4.25%
- CCc1nc(C(=O)N2CCN(CCc3ccc(OC)cc3)CC2)c[nH]1 — lower, -9.56%
- Cc1ccnc(C2(C)CCCN2S(=O)(=O)c2cccnc2)n1 (configuration not stated) — lower, 5.95%
- CC(C)(O)CN1CCN(C(=O)COCc2ccccc2Cl)CC1 — lower, -4.72%
- CC(C)[C@H]1CN(Cc2nccn2C)C[C@@H]1NC(=O)CCS(C)(=O)=O — lower, -8.85%
- CC(C)COC(C)C(=O)N1CCCCC1 (configuration not stated) — lower, -5.66%
- O=C(NCCCn1ccnc1)c1csc2c1CCCC2 — lower, -2.96%
- CC(=O)N(Cc1noc(C)n1)C1CCN(Cc2cnc(C)s2)C1 (configuration not stated) — lower, -9.65%
- CC(C)Oc1cccc(C(=O)C2CCCN(C(=O)c3ccccn3)C2)c1 (configuration not stated) — lower, -7.67%
- CN(C)CCCn1ccc(-c2cccc(-c3ccccn3)c2)n1 — lower, -6.02%
- Cc1cccc(NC(C)C(=O)Nc2nccs2)c1 (configuration not stated) — lower, -0.524%
- CNc1cc(C2CCN2c2ncccn2)nc(C)n1 (configuration not stated) — lower, 1.72%
- Cc1cc(CN(CCO)c2ccc(Br)cc2)on1 — lower, 1.78%
- CCOc1ccc(Cl)cc1CCNC(=O)Cn1nc(C)ccc1=O — lower, -3.91%
- Cc1nc2c(N3CCN(Cc4ccccc4)CC3)nc(N)nc2n1C — lower, 5.61%
- c1c[nH]c2nc(C3CCNC3)nc-2c1 (configuration not stated) — higher, 10.3%
- O=C(CC1CCCC1)N1C[C@@H]2C[C@@H]1CN2 — lower, -0.714%
- CCN(CC)S(=O)(=O)NCC1COc2ccccc2O1 (configuration not stated) — lower, 0.347%
- CCC(CC#N)n1ccc(C(F)(F)F)n1 (configuration not stated) — lower, -8.38%
- COCCOCC(=O)Nc1ccnn1-c1ccc(Cl)cc1 — lower, -11.6%
- CN(Cc1n[nH]c2c1CCCCC2)C(=O)c1cc(-c2cccn2C)n[nH]1 — lower, 3.02%
- CC(C)SCCNC(=O)c1cccc2ccnn12 — lower, -51.6%
- CN(Cc1ccco1)Cc1cncc2c1CCN(c1ncccn1)C2 — lower, -6.42%
- CN(Cc1ccccc1)C1(C(=O)NC(CO)CO)Cc2ccccc2C1 — lower, 2.59%
- c1csc(CN2CCOCC3(CCN(C4CCOCC4)C3)C2)c1 (configuration not stated) — lower, -0.608%
